Source: ChEMBL document CHEMBL1126590, “32-Methyl-32-oxylanosterols: dual-action inhibitors of cholesterol biosynthesis” (J Med Chem, 1993)

Experiments:
[1] = biological target: T1, 3-hydroxy-3-methylglutaryl-coenzyme A reductase (Homo sapiens, UniProt P04035); test: Inhibition of HMG-coA Reductase enzyme in chinese hamster ovary cells; format: cell-based, Cricetulus griseus, CHO
T1 sequence (P04035 whole entry): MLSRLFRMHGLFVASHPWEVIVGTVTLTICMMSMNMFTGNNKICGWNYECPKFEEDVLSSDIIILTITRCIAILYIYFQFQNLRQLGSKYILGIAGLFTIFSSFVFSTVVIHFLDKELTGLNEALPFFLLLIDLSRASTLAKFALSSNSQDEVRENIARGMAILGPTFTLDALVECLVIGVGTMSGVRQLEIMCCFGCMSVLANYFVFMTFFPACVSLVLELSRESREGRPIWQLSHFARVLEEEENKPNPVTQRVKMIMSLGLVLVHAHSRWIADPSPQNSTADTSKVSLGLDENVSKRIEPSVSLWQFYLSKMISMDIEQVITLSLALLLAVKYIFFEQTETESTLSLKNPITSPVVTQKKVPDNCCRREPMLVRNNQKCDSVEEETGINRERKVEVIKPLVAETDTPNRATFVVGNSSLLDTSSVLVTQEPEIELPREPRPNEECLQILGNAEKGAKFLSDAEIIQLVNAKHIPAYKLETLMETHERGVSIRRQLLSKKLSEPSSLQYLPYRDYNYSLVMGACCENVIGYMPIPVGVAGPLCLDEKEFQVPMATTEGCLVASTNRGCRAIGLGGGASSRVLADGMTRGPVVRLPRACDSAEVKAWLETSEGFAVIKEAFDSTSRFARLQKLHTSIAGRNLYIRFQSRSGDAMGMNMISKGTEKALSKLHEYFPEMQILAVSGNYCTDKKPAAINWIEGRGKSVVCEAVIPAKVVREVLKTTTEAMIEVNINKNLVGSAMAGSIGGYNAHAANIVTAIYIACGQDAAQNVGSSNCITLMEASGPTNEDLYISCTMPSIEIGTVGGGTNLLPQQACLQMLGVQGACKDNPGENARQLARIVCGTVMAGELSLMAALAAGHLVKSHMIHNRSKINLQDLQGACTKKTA
Procedure, shortened: (§1)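 Cells grown in McCoy's 5a medium with 1% delipidated FBS under 5% CO2 and treated 4 h with compound given as a BSA suspension from an ethanol stock (final BSA 0.5 mg/mL, ethanol ≤0.5%). Cells permeabilized with 30 μg/mL digitonin in CSK buffer pH 6.8, then preincubated 20 min at 37 °C. Conversion of [14C]HMG-CoA to mevalonolactone measured with [3H]mevalonolactone internal standard and TLC separation. Value is the concentration reducing activity to 50% of control.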

[2] = biological target: T1, 3-hydroxy-3-methylglutaryl-coenzyme A reductase; test: Inhibition of HMG-coA Reductase enzyme in AR45 cells; format: cell-based; procedure, shortened: as §1
[3] = biological target: Lanosterol 14-alpha demethylase (Cricetulus griseus); test: Inhibition of cytochrome P450DM in intact CHO cells
[4] = biological target: T2, Lanosterol 14-alpha demethylase (Rattus norvegicus, UniProt Q64654); test: (§2) Inhibition rat liver microsome cytochrome P450DM; format: microsomes
T2 sequence (Q64654 whole entry): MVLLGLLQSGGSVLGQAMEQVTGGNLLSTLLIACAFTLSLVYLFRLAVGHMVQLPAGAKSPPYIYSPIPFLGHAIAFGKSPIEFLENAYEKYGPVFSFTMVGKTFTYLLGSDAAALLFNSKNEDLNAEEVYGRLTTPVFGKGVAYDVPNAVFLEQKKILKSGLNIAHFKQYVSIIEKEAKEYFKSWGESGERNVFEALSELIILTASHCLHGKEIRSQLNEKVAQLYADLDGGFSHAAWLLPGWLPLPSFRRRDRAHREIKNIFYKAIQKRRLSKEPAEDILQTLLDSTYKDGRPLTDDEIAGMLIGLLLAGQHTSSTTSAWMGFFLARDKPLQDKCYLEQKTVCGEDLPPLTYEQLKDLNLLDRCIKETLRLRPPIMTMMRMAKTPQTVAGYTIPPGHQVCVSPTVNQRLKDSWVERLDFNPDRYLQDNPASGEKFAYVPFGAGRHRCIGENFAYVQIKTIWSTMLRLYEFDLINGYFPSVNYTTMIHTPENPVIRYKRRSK
Procedure, shortened: (§3)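 Buffer: phosphate pH 7.4 with glutathione, EDTA, 20% glycerol, NAD(P)H cofactors, isocitrate/isocitrate dehydrogenase, MgCl2, AY-9944, NaCN. Diene product quantified by UV-HPLC. IC50 taken from linear plots of reciprocal turnover vs inhibitor concentration.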

[5] = substrate: [H][C@]1([C@]([H])(C)CCCC(C)C)CC[C@@]2(C)C3=C(CC[C@]12C)[C@@]1(C)CC[C@H](O)C(C)(C)C1CC3; test: as §2; format: microsomes; procedure, shortened: as §3

With `CC(=O)[C@@]12CC[C@H]([C@H](C)CCCC(C)C)[C@@]1(C)CCC1C2=CCC2C(C)(C)[C@@H](O)CC[C@]12C` (stereo partly drawn) the IC50 [1] was 1000 nM, the IC50 [2] was > 20000 nM and the IC50 [3] was 2700 nM. It also gave an IC50 [4] of 9100 nM.

`CC(C)CCC[C@@H](C)[C@H]1CC[C@@]2(C(C)O)C3=CCC4C(C)(C)[C@@H](O)CC[C@]4(C)C3CC[C@]12C` (stereo in doubt; 17a) was tested, and the IC50 [1] was 3000 nM, the IC50 ([2]; ar45) was > 20000 nM and the IC50 [3] was 300 nM. It also gave an IC50 [4] of 330 nM.

With `CC(C)CCC[C@@H](C)[C@H]1CC[C@@]2(C(C)O)C3=CCC4C(C)(C)[C@@H](O)CC[C@]4(C)C3CC[C@]12C` (stereo in doubt; 17b) the IC50 [1] was 1500 nM, the IC50 [2] was > 20000 nM and the IC50 [3] was 300 nM. For the same molecule, the IC50 [4] was 1600 nM.

B1: Lanosterol 14-alpha demethylase (Rattus norvegicus) (protein)
chain: MVLLGLLQSGGSVLGQAMEQVTGGNLLSTLLIACAFTLSLVYLFRLAVGHMVQLPAGAKSPPYIYSPIPFLGHAIAFGKSPIEFLENAYEKYGPVFSFTMVGKTFTYLLGSDAAALLFNSKNEDLNAEEVYGRLTTPVFGKGVAYDVPNAVFLEQKKILKSGLNIAHFKQYVSIIEKEAKEYFKSWGESGERNVFEALSELIILTASHCLHGKEIRSQLNEKVAQLYADLDGGFSHAAWLLPGWLPLPSFRRRDRAHREIKNIFYKAIQKRRLSKEPAEDILQTLLDSTYKDGRPLTDDEIAGMLIGLLLAGQHTSSTTSAWMGFFLARDKPLQDKCYLEQKTVCGEDLPPLTYEQLKDLNLLDRCIKETLRLRPPIMTMMRMAKTPQTVAGYTIPPGHQVCVSPTVNQRLKDSWVERLDFNPDRYLQDNPASGEKFAYVPFGAGRHRCIGENFAYVQIKTIWSTMLRLYEFDLINGYFPSVNYTTMIHTPENPVIRYKRRSK
In the case of B1, the Km [5] is reported as 33 µM.
